Several values for one entry are separate records, joined by “and”; a condition that tells them apart may be missing. Identical values can stand only once.
species on record: Rattus norvegicus; assay: Activity expressed as the dose required to reduce the lowering of the arterial blood pressure caused by PAF by 50%.; format: functional; details: Artery, read-out: ID50 (the source's name)
Procedure, shortened: (§1)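 Male Sprague-Dawley rats (180–220 g) anesthetized with sodium pentobarbital (50 mg/kg ip). Carotid arterial pressure was recorded. Compound was given iv in saline (1 mL/kg) via femoral vein 3 min before PAF (0.5 μg/kg iv); vehicle controls.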

Structure (SMILES)	ED50 [mg/kg]
CCCCCCCCCCCCCCC1COC(COC(=O)CCCCC[n+]2ccsc2)C1.Cc1ccc(S(=O)(=O)[O-])cc1 (stereo not given)	> 5
CCCCCCCCCCCCCCCCCC1OCC(COCCCCCCCC[n+]2ccsc2)O1.Cc1ccc(S(=O)(=O)[O-])cc1 (stereo not given)	> 5
CC1OCC(COC(=O)CCCCC[n+]2ccsc2)O1.Cc1ccc(S(=O)(=O)[O-])cc1 (stereo not given)	> 5

target: Platelet-activating factor receptor (Rattus norvegicus) (UniProt P46002); assay: Activity expressed as the dose required to reduce the lowering of the arterial blood pressure caused by PAF by 50%; format: functional; details: Artery; procedure, shortened: as §1
Sequence (P46002 whole entry): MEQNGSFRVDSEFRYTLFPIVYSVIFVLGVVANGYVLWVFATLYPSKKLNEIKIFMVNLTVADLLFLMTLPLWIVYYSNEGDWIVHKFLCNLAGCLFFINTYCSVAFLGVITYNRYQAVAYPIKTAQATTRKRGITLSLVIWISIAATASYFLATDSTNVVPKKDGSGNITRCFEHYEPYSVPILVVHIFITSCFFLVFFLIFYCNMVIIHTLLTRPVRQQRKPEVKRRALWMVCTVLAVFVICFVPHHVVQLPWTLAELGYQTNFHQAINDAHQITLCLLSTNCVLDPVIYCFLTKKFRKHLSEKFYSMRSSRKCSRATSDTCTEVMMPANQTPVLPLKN

Structure (SMILES)	ID50
CCCCCCCCCCCCCCCNC(=O)OCC1CC(COC(=O)N(Cc2cccc[n+]2CC)C(C)=O)CO1 (stereo not given)	0.049 mg/kg
CCCCCCCCCCCCCCCCOCC1CC(COC(=O)N(Cc2cccc[n+]2CC)C(C)=O)CO1 (stereo not given)	0.027 mg/kg and 0.02 mg/kg
CCCCCCCCCCCCCCCCCCOCC1CC(COC(=O)CCCCC[n+]2ccsc2)CO1 (stereo not given)	1.1 mg/kg
CCCCCCCCCCCCCCCCCCOCC1CC(COCCCCCCC[n+]2ccsc2)CO1 (stereo not given)	2.1 mg/kg
CCCCCCCCCCCCCCCCOCC1CCC(COC(=O)N(Cc2cccc[n+]2CC)C(C)=O)O1 (stereo not given)	0.036 mg/kg
CCCCCCCCCCCCCCCCCC1OCC(COP(=O)([O-])OCC[N+](C)(C)C)O1 (stereo not given)	> 5 mg/kg
CCCCCCCCCCCCCCCCOCC1COC(COC(=O)N(Cc2ccccn2)C(C)=O)C1 (stereo not given)	> 5 mg/kg
CCCCCCCCCCCCCCCCOCC1COC(COC(=O)N(Cc2cccc[n+]2CC)C(C)=O)C1 (stereo not given)	0.044 mg/kg and 0.035 mg/kg
CCCCCCCCCCCCCC1OCC(COC(=O)CCCCC[n+]2ccsc2)O1 (stereo not given)	> 5 mg/kg
CCCCCCCCCCCCCCCNC(=O)OCC1CC(COC(=O)N(Cc2cccc[n+]2CC)C(C)=O)CO1 (stereo in doubt; form 1)	0.057 mg/kg
CCCCCCCCCCCCCCCC1CCC(COC(=O)CCCCC[n+]2ccsc2)O1 (stereo not given)	1.2 mg/kg
CCCCCCCCCCCCCCCCOCC1COC(COC(=O)NCc2cccc[n+]2CC)C1 (stereo not given)	> 5 mg/kg
CCCCCCCCCCCCCCC1COC(COP(=O)([O-])OCC[n+]2ccccc2)C1 (stereo not given)	> 5 mg/kg
CCCCCCCCCCCCCCCCOCC1OCC(COC(=O)CCCCC[n+]2ccsc2)O1 (stereo not given)	1.1 mg/kg
CCCCCCCCCCCCCCCCOCC1COC(COC(=O)N(C(C)=O)c2ccc[n+](CC)c2)C1 (stereo not given)	0.13 mg/kg
CCCCCCCCCCCCCCCCOCC1OCC(COCCCCCC[n+]2ccsc2)O1 (stereo not given)	1.8 mg/kg
CCCCCCCCCCCCCCC1COC(COC(=O)N(Cc2cccc[n+]2CC)C(C)=O)C1 (stereo not given)	0.24 mg/kg
CCCCCCCCCCCCCCCCOCC1COC(COCCCCCC[n+]2ccsc2)C1 (stereo not given)	1.2 mg/kg
CCCCCCCCCCCCCCCCOCC1OCC(COCCCC[n+]2ccsc2)O1 (stereo not given)	2.7 mg/kg
CCCCCCCCCCCCCCC1COC(COCCCCCCCC[n+]2ccsc2)C1 (stereo not given)	2.3 mg/kg
CCCCCCCCCCCCCCCCCCOCC1COC(COC(=O)N(Cc2cccc[n+]2CC)C(C)=O)C1 (stereo not given)	0.035 mg/kg
CCCCCCCCCCCCCCC1COC(COCCCCCC[n+]2cccc3ccccc32)C1 (stereo not given)	3 mg/kg
CCCCCCCCCCCCCCCCCCOCC1COC(COC(=O)N(Cc2ccc[n+](CC)c2)C(C)=O)C1 (stereo not given)	> 5 mg/kg
CCCCCCCCCCCCCCCCCC1OCC(COC(=O)N(Cc2cccc[n+]2CC)C(C)=O)O1 (stereo not given)	0.24 mg/kg

Structure (SMILES)	ID50
CCCCCCCCCCCCCCCNC(=O)OCC1CC(COC(=O)N(Cc2cccc[n+]2CC)C(C)=O)CO1 (stereo in doubt; form 2)	0.042 mg/kg
CCCCCCCCCCCCCCCCCC1OCC(COC(=O)CCCCC[n+]2ccsc2)O1 (stereo not given)	0.88 mg/kg
CCCCCCCCCCCCCCCCCC1OCC(COCCCCCC[N+](C)(C)C)O1 (stereo not given)	> 5 mg/kg
CCCCCCCCCCCCCCCCCC1CCC(COC(=O)N(Cc2cccc[n+]2CC)C(C)=O)O1 (stereo not given)	0.15 mg/kg
CCCCCCCCCCCCCCCCCCOCC1COC(COC(=O)CCCCC[n+]2ccsc2)C1 (stereo not given)	2.4 mg/kg
CCCCCCCCCCCCCCCCCC1OCC(COCCCCCC[N+]2(C)CCOCC2)O1 (stereo not given)	> 5 mg/kg
CCCCCCCCCCCCCCCC1CCC(COC(=O)N(Cc2cccc[n+]2CC)C(C)=O)O1 (stereo not given)	0.15 mg/kg
CCCCCCCCCCCCCCCCCCOCC1COC(COC(=O)Nc2cc[n+](CC)cc2)C1 (stereo not given)	> 5 mg/kg
CCCCCCCCCCCCCCCCCCOCC1COC(COC(=O)NCc2cc[n+](CC)cc2)C1 (stereo not given)	> 5 mg/kg
CCCCCCCCCCCCCCCCCC1OCC(COCCCC[n+]2ccsc2)O1 (stereo not given)	> 5 mg/kg
CCCCCCCCCCCCCCCCCCOCC1COC(COC(=O)N(Cc2cccc[n+]2CC)C(C)=O)O1 (stereo not given)	0.017 mg/kg
CCCCCCCCCCCCCCCCCCOCC1OCC(COC(=O)N(Cc2cccc[n+]2CC)C(C)=O)O1 (stereo not given)	0.041 mg/kg
CCCCCCCCCCCCCCOCC1COC(COC(=O)N(Cc2cccc[n+]2CC)C(C)=O)C1 (stereo not given)	0.087 mg/kg
CCCCCCCCCCCCCCCCCC1CC(COC(=O)N(Cc2cccc[n+]2CC)C(C)=O)CO1 (stereo not given)	0.052 mg/kg
CCCCCCCCCCCCCCCCCCC1COC(COC(=O)N(Cc2cccc[n+]2CC)C(C)=O)C1 (stereo not given)	0.23 mg/kg
CCCCCCCCCCCCCCCCOCC1COC(COC(=O)N(Cc2cccc[n+]2CC)C(=O)OCC)C1 (stereo not given)	0.035 mg/kg
CCCCCCCCCCCCCCCCOCC1OCC(COC(=O)N(Cc2cccc[n+]2CC)C(C)=O)O1 (stereo not given)	0.024 mg/kg
CCCCCCCCCCCCCCCCOCC1COC(COC(=O)N(C(C)=O)c2cc[n+](CC)cc2)C1 (stereo not given)	> 5 mg/kg
CCCCCCCCCCCCCCCCCCOCC1COC(COC(=O)N(Cc2cc[n+](CC)cc2)C(C)=O)C1 (stereo not given)	1.6 mg/kg
CCCCCCCCCCCCCCC1COC(COCCCCCCC[n+]2ccsc2)C1 (stereo not given)	1.5 mg/kg
CCCCCCCCCCCCCCC1COC(COCCCCCC[n+]2ccsc2)C1 (stereo in doubt; form 2)	2.9 mg/kg
CCCCCCCCCCCCCCCCCC1OCC(COCCCCCC[n+]2cscc2C)O1 (stereo not given)	3.1 mg/kg
CCCCCCCCCCCCCCCCOCC1CC(COCCCCCC[n+]2ccsc2)CO1 (stereo not given)	1.8 mg/kg
CCCCCCCCCCCCCCCCCCCC1OCC(COC(=O)CCCCC[n+]2ccsc2)O1 (stereo not given)	5.1 mg/kg

Structure (SMILES)	ID50
CCCCCCCCCCCCCCC1COC(COP(=O)([O-])OCC[N+](C)(C)C)C1 (stereo not given)	> 5 mg/kg
CCCCCCCCCCCCCCCCCC1OCC(COCCCCCC[n+]2ccsc2)O1 (stereo not given)	1.3 mg/kg
CCCCCCCCCCCCCCCC1CCC(COCCCCCC[n+]2ccsc2)O1 (stereo not given)	2 mg/kg
CCCCCCCCCCCCCCCCOCC1COC(COC(=O)NCCc2cccc[n+]2CC)C1 (stereo not given)	> 5 mg/kg
CCCCCCCCCCCCCCCCOCC1COC(COC(=O)CCCCC[n+]2ccsc2)C1 (stereo not given)	1.7 mg/kg
CCCCCCCCCCCCCCCCC1COC(COCCCCCCC[n+]2ccsc2)C1 (stereo not given)	2 mg/kg
CCCCCCCCCCCCCCCCCC1OCC(COP(=O)([O-])OCC[n+]2ccccc2)O1 (stereo not given)	> 5 mg/kg
CCCCCCCCCCCCCCCNC(=O)OCC1COC(COC(=O)N(Cc2cccc[n+]2CC)C(C)=O)C1 (stereo not given)	0.067 mg/kg and 0.033 mg/kg
CCCCCCCCCCCCCCCCCC1OCC(COCCCCCC[n+]2cccc3ccccc32)O1 (stereo not given)	3.8 mg/kg
CCCCCCCCCCCCCCC1COC(COCCCCCC[n+]2ccsc2)C1 (stereo in doubt; form 1)	2.5 mg/kg
CCCCCCCCCCCCCCCCCCOCC1CC(COCCCCC[n+]2ccsc2)CO1 (stereo not given)	2.5 mg/kg
CCCCCCCCCCCCCCOCC1COC(COC(=O)N(Cc2cccc[n+]2CC)C(C)=O)O1 (stereo not given)	0.2 mg/kg
CCCCCCCCCCCCCCCCOCC1COC(COC(=O)N(Cc2cccc[n+]2CC)C(C)=O)O1 (stereo not given)	0.057 mg/kg and 0.029 mg/kg
CCCCCCCCCCCCCCCC1OCC(COC(=O)CCCCC[n+]2ccsc2)O1 (stereo not given)	0.86 mg/kg
CCCCCCCCCCCCCCC1COC(COCCCCCC[N+](C)(C)C)C1 (stereo not given)	> 5 mg/kg
CCCCCCCCCCCCCCCCOCC1COC(COC(=O)N(Cc2cccc[n+]2C)C(C)=O)C1 (stereo not given)	0.24 mg/kg
CCCCCCCCCCCCCCCCCC1COC(COC(=O)N(Cc2cccc[n+]2CC)C(C)=O)O1 (stereo not given)	0.074 mg/kg
CCCCCCCCCCCCCCCCOCC1COC(COC(=O)N(CCc2cccc[n+]2CC)C(C)=O)C1 (stereo not given)	> 5 mg/kg
CCCCCCCCCCCCCCCCCC1OCC(COCCCCCC[n+]2ccccc2)O1 (stereo not given)	> 5 mg/kg
CCCCCCCCCCCCCCOCC1COC(COCCCCCCC[n+]2ccsc2)C1 (stereo not given)	1.4 mg/kg
CCCCCCCCCCCCOCC1COC(COCCCCCCC[n+]2ccsc2)C1 (stereo not given)	3.7 mg/kg
CCCCCCCCCCCCCCOCC1COC(COCCCCCC[n+]2ccsc2)C1 (stereo not given)	3.1 mg/kg
CCCCCCCCCCCCCCCCCCNC(=O)OCC(COC(=O)N(Cc1cccc[n+]1CC)C(C)=O)OC (stereo not given)	0.0078 mg/kg and 0.011 mg/kg
CCCCCCCCCCCCCCC1COC(COCCCC[n+]2ccsc2)C1 (stereo not given)	> 5 mg/kg
